NadD inh – inhibitors of S. aureus NadD, primary screen, biochemical, colorimetric, uHTS; inhibition, % at 20 µM; AID 602399, 2012; Nicotinate-nucleotide adenylyltransferase NadD (Staphylococcus aureus N315); 0.78% of 360,000 active; purified NadD enzyme, colorimetric absorbance read-out; in the data active means inhibition above about 26%
Fh CTSL1 inh – Fasciola hepatica cathepsin L1 inhibitors, primary screen, counter-screen for PFM18AAP inhibitor project, biochemical, QFRET, fluorogenic peptide substrate; 0.49% of 300,000 active; recombinant F. hepatica cathepsin L1, Z-Leu-Arg-MCA fluorescence; AID 1906, 2009; inhibition, % at 5.96 µM;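 active means inhibition above the mean of all tested compounds plus 3 SD, set per screening campaign, cut at about 17% in these data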;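 further: 0% = plate median of test compound wells and 100% = 1 µM Z-Phe-Ala-diazomethylketone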
PP1 inh – PP1-alpha phosphatase inhibitors, primary screen, counter-screen for PP5 inhibitor project, biochemical, fluorescence, OMFP substrate, single point; purified PP1alpha; AID 2235, 2010; inhibition, % at 6.7 µM; 0.9% of 320,000 active;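 active means inhibition above the mean inhibition of all tested compounds plus 3 SD, computed separately for each screening campaign, cut at about 15% in these data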
HCV core dimer – inhibitors of HCV core protein dimerization, primary screen, biochemical, TR-FRET, high-throughput; TR-FRET GST/Flag-core106 dimerization, 1536-well; inhibition, % at 5 µM; 0.33% of 300,000 active; AID 1899, 2009;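 active means inhibition above the mean of all tested compounds plus 3 SD, set per screening campaign, cut at about 45% in these data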
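System: GST-tagged and Flag-tagged HCV core protein residues 1-106 / Input: core106 proteins, GST 13.5 nM and Flag 17 nM / Buffer or medium: KF-containing HEPES buffer, pH 7.45, DTT, CHAPS, BSA / Probe or stimulus: Eu-anti-GST and XL665-anti-Flag labelled anti-tag antibodies / Schedule: 4 h, 22.5 °C incubation / Technique: TR-FRET 671 and 617 nm emission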
Myeloid diff 2 – induction of myeloid progenitor differentiation, primary screen, cell-based, flow cytometry, MLPCN library; ER-HoxA9 myeloid progenitors, lysozyme-GFP differentiation; calls only at 10 µM; 1% of 360,000 active; AID 624256, 2012;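 active means normalized GFP-positive differentiation at or above the plate's own cutoff, the solvent-only control mean plus 3 SD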;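 further: cells exposed to compound for four days before flow analysis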
PP5 primary – PP5 phosphatase inhibitors, primary screen, biochemical, fluorescence; Serine/threonine-protein phosphatase 5 (Homo sapiens), P53041; purified PP5c, OMFP substrate fluorescence; inhibition, % at 6.7 µM; 0.18% of 320,000 active; AID 1987, 2009;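 active means inhibition above the campaign's mean inhibition across all tested compounds plus 3 SD, cut at about 9.5% in these data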;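 further: 0% = DMSO only and 100% = 100 µM cantharidin control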
Target sequence (P53041 whole entry, looked up): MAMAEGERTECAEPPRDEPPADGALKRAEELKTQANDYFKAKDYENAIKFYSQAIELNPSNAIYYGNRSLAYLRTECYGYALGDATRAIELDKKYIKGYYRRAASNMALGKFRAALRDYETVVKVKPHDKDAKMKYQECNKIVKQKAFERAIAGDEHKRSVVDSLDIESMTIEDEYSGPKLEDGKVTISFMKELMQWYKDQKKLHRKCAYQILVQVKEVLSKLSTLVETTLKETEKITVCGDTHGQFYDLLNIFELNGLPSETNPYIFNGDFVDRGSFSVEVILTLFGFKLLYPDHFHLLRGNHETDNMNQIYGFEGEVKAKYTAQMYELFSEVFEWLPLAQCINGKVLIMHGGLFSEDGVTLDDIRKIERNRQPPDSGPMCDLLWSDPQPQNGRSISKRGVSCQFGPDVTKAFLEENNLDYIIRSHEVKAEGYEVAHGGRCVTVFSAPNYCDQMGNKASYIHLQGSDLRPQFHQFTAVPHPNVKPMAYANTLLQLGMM
PP1 confirm – PP1 phosphatase inhibitors, confirmation, biochemical, fluorescence, OMFP substrate, triplicate. shares compounds with PP1 inh. 52% of 1,900 active. AID 2358, 2010. purified PP1alpha. inhibition, % at 6.7 µM;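 active means mean PP1 inhibition above a set limit taken from the earlier primary screen, cut at about 15% in these data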
PP5 counter – PP5 phosphatase inhibition by PP1 hits, confirmation, counter-screen for PP1 inhibitor project, biochemical, fluorescence, triplicate; shares compounds with PP1 inh; purified PP5c, OMFP fluorescence; inhibition, % at 6.7 µM; 4% of 1,900 active; AID 2360, 2010;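 active means mean PP5 inhibition over triplicate wells above about 9.5% taken from the earlier PP1 screen, limit read from the data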
Numbers without * were called inactive; i = inactive; · = no result shown. Rows were chosen to be rich in hits. Some 3.1% of all compounds tested hit in one or more screens of this group.

SMILES | NadD inh | Fh CTSL1 inh | PP1 inh | HCV core dimer | Myeloid diff 2 | PP5 primary | PP1 confirm | PP5 counter
CSCCC(NC(=O)c1ccccc1Cl)C(=O)NCC(c1ccco1)N1CCCCC1 (stereo not given) | -2.3 | 7.7 | 44.6* | -0.2 | i | -1.6 | -5.2 | -1.8
COc1ccc2[nH]c3c(c2c1)CCN1C(=O)C(CC(=O)NCc2ccco2)C[C@H](C(=O)N2CCCCC2)[C@@]31CCc1ccccc1 (stereo not given in full) | 4.2 | · | · | · | i | · | · | ·
C=CCOc1ccc(/C=C2\SC(=S)N(NS(=O)(=O)c3ccc(C)cc3)C2=O)cc1 | 17.0 | -0.1 | 24.8* | 5.7 | i | 2.2 | 17.3* | -1.1
COc1cccc(NC(=O)Nc2nnc(Cc3ccc(F)cc3)s2)c1 | 8.5 | 2.5 | 2.2 | 9.1 | i | 1.8 | · | ·
COc1ccc(-c2csc(NC(=S)NC(=O)c3cccs3)n2)cc1OC | 8.3 | · | · | · | i | · | · | ·
Cc1cccc(Nc2nc(N)c([N+](=O)[O-])c(NCc3ccco3)n2)c1 | -6.1 | 3.1 | 5.6 | 1.6 | i | 4.8 | · | ·
CCC1=NN=C(c2ccc(F)cc2)C(c2c[nH]c3ccccc23)N1O (stereo not given) | -1.9 | 1.0 | 21.7* | -4.1 | i | 2.6 | -4.1 | -2.4
CCOc1ccc(N=Cc2c(C)[nH]n(-c3nc4ccccc4[nH]3)c2=O)cc1 | 15.3 | -0.8 | 22.9* | -16.0 | i | 1.8 | 13.6 | 0.9
O=C(O)CNC(=O)c1ccc(OC(F)F)cc1 | -2.2 | -0.6 | -0.2 | 6.7 | i | 1.8 | · | ·
COC(=O)N1CCCCC1c1cc(C(=O)N2CCOCC2)no1 (stereo not given) | 4.2 | · | · | · | i | · | · | ·
CC(=O)N1N=C(c2ccccc2OC(=O)/C=C/c2ccccc2)CC1c1ccccc1 (stereo not given) | · | -0.4 | 21.3* | 14.4 | · | 1.9 | 0.5 | -0.2
O=C(COc1ccc(S(=O)(=O)N2CCOCC2)cc1)NC1CC1 | -3.7 | 6.7 | -0.3 | -5.5 | i | 0.1 | · | ·
Cc1ccc(C)c(OC(=O)c2cccnc2)c1 | -9.6 | -1.3 | -3.8 | -1.6 | i | 0.9 | · | ·
COc1cc(CCC(=O)Nc2cc(S(=O)(=O)N3CCOCC3)ccc2OC(C)C)cc(OC)c1OC | -8.5 | · | · | · | i | · | · | ·
CC1CN(Cc2ccccc2)C(=S)N(c2ccccc2)C1=O (stereo not given) | 1.2 | · | · | · | i | · | · | ·
COc1ccc(/C=N\NC(=O)c2cc(O)c(O)c(O)c2)cc1COc1ccc(C(=O)OCC(C)C)cc1 | 60.1* | -0.7 | 26.8* | 21.5 | i | 7.0 | 25.3* | 0.1
O=C(c1cccs1)N1N=C(c2ccccc2)CC1c1ccccc1O (stereo not given) | -7.4 | -0.3 | 25.0* | 11.8 | i | -5.4 | 18.9* | -2.6
Cc1c(C(=O)OCC(=O)Nc2ccccc2OC(F)F)cccc1[N+](=O)[O-] | -6.2 | -5.0 | 22.9* | -2.1 | i | 2.0 | 0.0 | -1.6
Cn1c(=O)c2c(nc(CN3CCN(Cc4ccccc4)CC3)n2Cc2cccc(Cl)c2)n(C)c1=O | -2.6 | 4.6 | 7.8 | 18.3 | i | -5.4 | · | ·
Cc1ccccc1/C=C/c1nc2ccccc2c(=O)[nH]1 | -8.5 | 2.4 | 20.1* | -3.8 | i | 0.0 | 18.0* | -1.6
COc1ccc(C2CC(c3ccc(OC)cc3)n3nc(NC(=O)c4cccs4)nc3N2)cc1 (stereo not given) | 26.0 | 0.8 | 18.2* | 12.8 | i | 0.1 | 4.2 | -3.9
Cc1cc(C)c2nc(N3C(=O)C(O)=C(C(=O)c4ccco4)C3c3cccc(O)c3)sc2c1 (stereo not given) | 18.7 | · | 34.2* | · | i | 2.5 | 26.5* | 1.7
Cc1cc(Cl)ccc1Oc1ccccc1C(=O)CC#N | 3.8 | 1.8 | 19.8* | 9.1 | i | 1.3 | -0.1 | -7.6
O=C(Nc1nn[nH]n1)c1cccc([N+](=O)[O-])c1 | -2.5 | -0.2 | 0.6 | 8.9 | i | -1.2 | · | ·
Clc1ccc2nc(-c3ccccn3)c(Nc3ccc4c(c3)OCO4)n2c1 | 9.9 | 5.5 | 46.1* | -9.1 | i | 3.4 | 39.7* | -1.1
SMILES | NadD inh | Fh CTSL1 inh | PP1 inh | HCV core dimer | Myeloid diff 2 | PP5 primary | PP1 confirm | PP5 counter
COc1ccc(NC(=O)N2CCN(C(=O)C3CCCO3)CC2)cc1 (stereo not given) | 2.2 | -1.0 | -4.7 | 3.6 | i | -0.1 | · | ·
CC1(c2ccccc2)NC(=O)N(CC(=O)Nc2nc(-c3ccccn3)cs2)C1=O (stereo not given) | 2.5 | 4.5 | 12.0 | 5.8 | i | 4.4 | · | ·
N#Cc1cccc(NC(=O)CNc2cccc(S(=O)(=O)N3CCCC3)c2)c1 | -5.7 | 1.0 | 21.0* | -8.2 | i | 0.8 | -5.1 | -3.6
C/C(CC(=O)Nc1ccc(OCc2ccccc2)cc1)=N\NC(=O)C(=O)Nc1cccc(C)c1 | 7.0 | -4.2 | 17.9* | -1.7 | i | -2.3 | 0.1 | -6.3
CS(=O)(=O)c1ccc(-c2cccc(NC(=O)c3ccco3)c2)nn1 | -6.2 | 3.0 | 8.8 | -0.6 | i | 2.0 | · | ·
CCOc1cc(C2C(C(=O)c3ccco3)=C(O)C(=O)N2CCc2ccccc2)ccc1O (stereo not given) | 0.4 | 1.5 | 20.2* | 1.8 | i | 0.8 | 22.0* | -1.2
CCn1cc(C(=O)O)c(=O)c2cc(F)c(N3CCN(S(=O)(=O)c4ccc(NC(C)=O)cc4)CC3)cc21 | 6.3 | -0.4 | 42.0* | 6.2 | i | 4.5 | 31.6* | -5.0
Cc1ccc(OCC(=O)Nc2nc(-c3ccccn3)cs2)c(C)c1 | 12.4 | 4.8 | 43.1* | 8.5 | i | 7.2 | 41.5* | -3.2
N#Cc1ccccc1Sc1ccccc1C(=O)NCC(c1ccco1)N1CCCCC1 (stereo not given) | -1.0 | · | -1.2 | · | i | 0.9 | · | ·
CSc1nsc(SCC(=O)Nc2nc3ccc(C)cc3s2)n1 | 2.5 | 0.6 | 25.9* | 1.1 | i | -0.4 | 18.7* | -4.8
CN(Cc1cn(Cc2cccc(Cl)c2)nn1)C1CN(Cc2cn(Cc3cccc(Cl)c3)nn2)S(=O)(=O)C1 (stereo not given) | 0.6 | · | · | · | i | · | · | ·
O=c1cc(-c2ccccc2)ss1 | 0.0 | · | · | · | i | · | · | ·

Screens: PubChem, several laboratories
